Reference: ChEMBL document CHEMBL1125686, “(Benzoylphenyl)piperidines: a new class of immunomodulators” (1991)

Legend:
Type in all cases: functional
[1] = system: Mus musculus; assay: Maximal proliferation induced in the presence of the mitogen-Concanavalin A (stimulated blastogenesis) in mice cells dosed at 5 ug/mL; set-up: unit not given here
In short: (§1)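 Splenocytes from female DBA/2 mice, 6–9 weeks old; red cells lysed with cold 0.17 M NH₄Cl. Cells plated at 5 × 10⁶ cells/mL in RPMI 1640 with 5% FCS, with compound (5–80 μg/mL range) and Con A, PWM or PHA at a batch-optimized concentration. Cultured 72 h at 37 °C, 5% CO₂, with [³H]thymidine for the final 24 h, read by scintillation. Triplicate wells; mean ± SD of three cultures.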

[2] = species on record: Mus musculus; assay: Maximal proliferation induced in the presence of the mitogen-PWM ( stimulated blastogenesis) in Mice cells at a dose of 80 ug/mL; set-up: unit not given here; in short: as §1
[3] = species on record: Mus musculus; assay: Proliferation induced by the mitogen alone-PWM (control blastogenesis), in Mice cells at a dose of 80 ug/mL; set-up: unit not given here
In short: (§2)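 Splenocytes from female DBA/2 mice aged 6–9 weeks, red cells lysed with cold 0.17 M NH4Cl, cultured at 5 × 10⁶ cells/mL in RPMI 1640 with 5% FCS. Pokeweed mitogen added at a batch-adjusted optimal level, 72 h at 37 °C, 5% CO2. [³H]thymidine pulse for the final 24 h, then scintillation counting. Triplicates; mean ± SD of three cultures.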

[4] = system: Mus musculus; assay: Proliferation induced by the mitogen alone-Concanavalin A (control blastogenesis), in mice cells dosed at 5 ug/mL; set-up: unit not given here; in short: as §1
[5] = species on record: Mus musculus; assay: Maximal proliferation induced in the presence of the mitogen-PHA ( stimulated blastogenesis) in Mice cells at a dose of 5 ug/mL; set-up: unit not given here; in short: as §1
[6] = species on record: Mus musculus; assay: Maximal proliferation induced in the presence of the mitogen-PWM ( stimulated blastogenesis) in Mice cells at a dose of 40 ug/mL; set-up: unit not given here; in short: as §1
[7] = species on record: Mus musculus; assay: Proliferation induced by the mitogen alone-PWM (control blastogenesis), in Mice cells at a dose of 40 ug/mL; set-up: unit not given here; in short: as §2
[8] = species on record: Mus musculus; assay: Proliferation induced by the mitogen alone-PHA (control blastogenesis), in Mice cells at a dose of 5 ug/mL; set-up: unit not given here; in short: as §1
[9] = system: Mus musculus; assay: Percent of Thyl+ positive cells / spleen x 10 e6 in nude mice (in vivo)
In short: (§3)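 Female nu/nu mice, 6–9 weeks old, dosed by gastric tube in 0.2 mL 2% arabic gum with 0.1% Tween-80; controls received vehicle only. Spleens taken 24 h later and splenocytes prepared. Thy1⁺ cells counted by direct FITC anti-Thy1 staining under epifluorescence. Five animals per group, mean ± SD.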

[10] = system: Mus musculus; assay: […] induction of Thyl+ antigen expression on murine bone marrow cells at the concentration of 2.5 uM(Fraction A).(treated)
In short: (§4)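 Bone marrow from female C57 BL/6 mice, 5–8 weeks old, separated on a discontinuous BSA gradient. Fraction A (lowest density) and fraction B (next lowest) resuspended at 10⁶ cells/mL in HBSS with 5% BSA. Cells incubated 24 h with one compound concentration, then stained directly with FITC anti-Thy1 and counted by epifluorescence microscopy. % Thy1⁺ cells recorded for treated and control cultures.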

[11] = system: Mus musculus; assay: Percent of restoration in nude mice (in vivo); in short: as §3
[12] = system: Mus musculus; assay: […] induction of Thyl+ antigen expression on murine bone marrow cells at the concentration of 2.5 uM(Fraction A).(Control group); in short: as §4
[13] = system: Mus musculus; assay: […] induction of Thyl+ antigen expression on murine bone marrow cells at the concentration of 2.5 uM(Fraction B).(Control group); in short: as §4
[14] = system: Mus musculus; assay: […] induction of Thyl+ antigen expression on murine bone marrow cells at the concentration of 2.5 uM(Fraction B).(treated); in short: as §4
[15] = system: Mus musculus; assay: Percent of Thyl+ positive cells, in nude mice (in vivo); in short: as §3
[16] = system: Mus musculus; assay: Percent of restoration of T- cell markers in nude mice (in vivo); in short: as §3
[17] = system: Mus musculus; assay: […] induction of Thyl+ antigen expression on murine bone marrow cells at the concentration of 2.7 uM(Fraction B).(treated); in short: as §4
[18] = system: Mus musculus; assay: […] induction of Thyl+ antigen expression on murine bone marrow cells at the concentration of 2.7 uM(Fraction B).(Control group); in short: as §4
[19] = system: Mus musculus; assay: […] induction of Thyl+ antigen expression on murine bone marrow cells at the concentration of 2.7 uM(Fraction A).(Control group); in short: as §4
[20] = system: Mus musculus; assay: […] induction of Thyl+ antigen expression on murine bone marrow cells at the concentration of 2.7 uM(Fraction A).(treated); in short: as §4
[21] = species on record: Mus musculus; assay: Maximal proliferation induced by the test compound in the presence of the mitogen-PWM ( stimulated blastogenesis) in Mice cells at a dose of 20 ug/mL; in short: as §1
[22] = species on record: Mus musculus; assay: Proliferation induced by the mitogen alone-PWM (control blastogenesis), in Mice cells at a dose of 20 ug/mL; in short: as §1
[23] = species on record: Mus musculus; assay: Maximal proliferation induced by the test compound in the presence of the mitogen-PHA ( stimulated blastogenesis) in Mice cells at a dose of 10 ug/mL; in short: as §1
[24] = system: Mus musculus; assay: […] induction of Thyl+ antigen expression on murine bone marrow cells at the concentration of 7 uM(Fraction B).(treated); in short: as §4
[25] = system: Mus musculus; assay: […] induction of Thyl+ antigen expression on murine bone marrow cells at the concentration of 7 uM(Fraction A).(Control group); in short: as §4
[26] = system: Mus musculus; assay: […] induction of Thyl+ antigen expression on murine bone marrow cells at the concentration of 7 uM(Fraction A).(treated)); in short: as §4
[27] = species on record: Mus musculus; assay: Proliferation induced by the mitogen alone-PHA (control blastogenesis), in Mice cells at a dose of 10 ug/mL; in short: as §1
[28] = system: Mus musculus; assay: […] induction of Thyl+ antigen expression on murine bone marrow cells at the concentration of 7 uM(Fraction B).(Control group); in short: as §4

SMILES	Proliferative response [1]	Proliferative response [2]	Proliferative response [3]	Proliferative response [4]	Proliferative response [6]	Proliferative response [7]	other results
CC1CCN(c2ccc(N)cc2C(=O)c2ccc(Cl)c(Cl)c2)CC1	151.5	64.4	48.4	136.6	–	–	–
CC1CCN(c2ccc(N)cc2C(=O)c2ccc(Br)cc2)CC1	123.4	–	–	118.7	56.4	40.5	Proliferative response [5]: 11.1; Proliferative response [8]: 7
CCOC(=O)Nc1ccc(N2CCC(C)CC2)c(C(=O)c2ccc(Cl)cc2)c1	16.3	–	–	8	–	–	Thylpositive cells/spleen [9]: 2.5e+06 cells/spleen; Differentiation [10]: 11.6%; Restoration [11]: 3.3%; Differentiation [12]: 6.1%; Differentiation [13]: 6.1%; Differentiation [14]: 5.5%; Thylpositive cells [15]: 3.4%; Restoration [16]: 3.2%
CC1CCCCN1c1ccc(N)cc1C(=O)c1ccc(Cl)cc1 (centres undefined)	295	–	–	131.5	58.1	55.8	Differentiation [17]: 4.4%; Differentiation [18]: 5%; Differentiation [19]: 5.6%; Differentiation [20]: 6%
Cc1cc(C(=O)c2cc(N)ccc2N2CCC(C)CC2)cc(C)c1C	206	–	–	152.6	–	–	Proliferative response [21]: 77.1; Proliferative response [22]: 84.5
CC1CCN(c2ccc(N)cc2C(=O)c2ccc(Cl)cc2)CC1	269.5	–	–	194.5	101.9	36.5	Proliferative response [23]: 43.5; Thylpositive cells/spleen [9]: 6.65e+06 cells/spleen; Differentiation [24]: 11.4%; Differentiation [25]: 5.6%; Differentiation [26]: 11.5%; Restoration [11]: 24.5%; Proliferative response [27]: 12.8; Differentiation [28]: 5%; Thylpositive cells [15]: 6.9%; Restoration [16]: 14.3%
Cc1ccc(C(=O)c2cc(N)ccc2N2CCC(C)CC2)c(C)c1	250	61.5	68.8	279.6	–	–	–
CC1CCN(c2ccc(N)cc2C(=O)c2ccc(F)cc2)CC1	165.6	69.9	72.2	268.2	–	–	–
